We go through four compounds from PMC2941776 (ACS chemical biology, 2008).

A word on the IC50: it is the concentration at which inhibition is half-maximal.

Where “and” joins values, the source holds several entries; their conditions need not be identical. Equal values may be shown once. Read-outs that look alike come from different tables or passages of the source.

Assay [1] concerns the target HIV-1 RT RNase H activity (wild type p66/p51) (Human immunodeficiency virus type 1, UniProt P03366). Description: FRET-based RNase H assay, wild-type HIV-1 RT. The class given is biochemical.
For assay [2], the target named is HIV-1 RT Tyr501Trp (Human immunodeficiency virus type 1 group M subtype B, UniProt P03366, Y1100W). Description: FRET-based RNase H assay, Tyr501Trp RT. The format is biochemical.
Assay [3] concerns the target HIV-1 RT Tyr501Az-Phe (Human immunodeficiency virus type 1, UniProt P03366, Y1100X). Description: FRET-based RNase H assay, Tyr501Az-Phe RT. The format is biochemical.
Assay [4] concerns the target p66^501BpF/p51 RT (Human immunodeficiency virus type 1, UniProt P03366, Y1100X). Description: FRET-based RNase H assay, Tyr501Bp-Phe RT. The format is biochemical, HIV-1. Conditions: for IC50: IC50, RNase H activity, Tyr501Bp-Phe RT.
For assay [5], the target named is HIV-1 RT DNA polymerase activity (Human immunodeficiency virus type 1, UniProt P03366). In words: DNA polymerase activity in the absence of pyrophosphorolysis. The format is biochemical. Particulars: 50 μM, data not shown.
Assay [6] concerns wild-type RT / RNA-DNA hybrid complex. Description: Electrophoretic mobility shift analysis, wild-type RT on RNA/DNA hybrid. Particulars: 50 μM; gel-mobility shift. The format is binding, HIV-1. The method, boiled down:
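Mobility-shift assay: RT 250 nM with RNA/DNA hybrid 50 nM (14 nt RNA–8 nt DNA chimera annealed to 22 nt DNA, mimicking tRNA primer removal) in 50 mM Tris/HCl pH 7.8, 50 mM NaCl. Test compound 0.6–50 μM. Complexes resolved by nondenaturing electrophoresis and detected by autoradiography.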
In general terms: A gel shift assay detects complexes by their altered migration in electrophoresis.

Assay [7] relates to HIV-1 RNase H activity. Description: Yonetani–Theorell analysis of RNase H inhibition. The class given is biochemical. Conditions: NSC727447 0.25–16 μM, β-thujaplicinol 0.1–0.4 μM; substrate 250 nM, enzyme 4 nM. Put shortly:
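FRET RNase H assay: 18-nt 3'-fluorescein RNA annealed to 5'-dabcyl DNA (250 nM), enzyme 4 nM. Test compound at 0, 0.25, 0.5, 1, 2, 4, 8, 16 μM, each at β-thujaplicinol 0, 0.1, 0.2, 0.4 μM. Substrate added to start; fluorescence followed for 60 min. Inverse rate (ΔRFU/min) fitted to the Yonetani–Theorell equation to obtain interaction term γ.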

Assay [8] deals with Thr473Cys RT (Human immunodeficiency virus type 1 group M subtype B, UniProt P03366, T1072C). Description: RNase H inhibition, Thr473Cys RT. The class given is biochemical, HIV-1. Conditions: Thr473 replaced with cysteine.
Assay [9] has as its system HIV-1 RT variant with Cys38 and Cys280 removed from p66 and p51. In words: RNase H inhibition, RT variant lacking Cys38 and Cys280. The class given is biochemical. Particulars: Cys38 and Cys280 removed from both subunits.

In the case of `NC(=O)c1c(N)sc2c1CCCCC2` [NSC727447, 2-amino-5,6,7,8-tetrahydro-4H-cyclohepta[b]thiophene-3-carboxamide], the IC50 in [1] is 6.6 µM; in assay [2], 70.6 µM; in assay [3], 89.6 µM; in assay [4] it was 197 µM and 196 µM. Also, the “fold decrease in inhibitor potency vs wild type” value in [2] (Tyr501Trp RT vs wild type) is on record as ~ 11 fold; in assay [3] (Tyr501Az-Phe RT vs wild type), 14 fold. For the same compound, the “fold resistance vs wild type” value in [4] (p66^501BpF/p51 RT vs wild type) is around 30 fold. Moreover, the “inhibition of DNA polymerase activity” value in assay [5] is on record as “insensitive to inhibition”. Further, the “effect on affinity of RT for RNA/DNA substrate” value in assay [6] is “unaffected”. Further, the “mode of interaction with β-thujaplicinol (NSC18806), Yonetani–Theorell” value in assay [7] is on record as “mutually exclusive inhibitors”. In addition, the “sensitivity of mutant enzyme to inhibitor vs wild type” value in assay [8] is recorded as “increased sensitivity”. Moreover, the “sensitivity of mutant enzyme to inhibitor” value in assay [9] is listed as “retained sensitivity”.
Take `Cc1sc(NC(=O)c2ccco2)c(C(N)=O)c1C` [NSC727448, N-[3-(aminocarbonyl)-4,5-dimethyl-2-thienyl]-2-furancarboxamide]: the half-maximal inhibitory concentration (IC50) in [1] is around 5.5 µM; in assay [4] it was around 220 µM.
As for `CC(C)c1ccc(O)c(=O)c(O)c1` [β-thujaplicinol, reference compound], the IC50 in [1] came out at 0.25 ± 0.023 µM.
In the case of manicol [reference compound], the IC50 in assay [1] (read-out: IC50, RNase H activity, wild-type RT, FRET substrate) amounted to 0.6 ± 0.09 µM.
